Results on 16 compounds are retold here after ChEMBL document CHEMBL2010735, “Bioactive hydroanthraquinones and anthraquinone dimers from a soft coral-derived Alternaria sp. fungus” (J Nat Prod, 2012).

≈ marks a conversion by molar mass, not a printed value.

One test concerns HCT-116. In words: Cytotoxicity against human HCT116 cells after 6 days by MTT assay. It counts as functional, cell-based. Conditions: HCT-116, 144 h. (Formazan colour is commonly taken as a measure of viable cells.)
Test [1] in a line: Cytotoxicity against human MCF7/ADR cells after 6 days by MTT assay. It counts as functional, cell-based. Particulars: NCI/ADR-RES, 144 h.
Test [2] can be described thus: Cytotoxicity against human Hep3B cells after 6 days by MTT assay. It counts as functional, cell-based, Hep 3B2. Particulars: 144 h.
The subject of another test is HepG2. In words: Cytotoxicity against human HepG2 cells after 6 days by MTT assay. Conditions: HepG2, 144 h. It counts as functional, cell-based.
Another test deals with PC-3. Briefly: Cytotoxicity against human PC3 cells after 6 days by MTT assay. It counts as functional, cell-based. Particulars: PC-3, 144 h.
Test [3] has as its system Porcine reproductive and respiratory syndrome virus. In words: Antiviral activity against Porcine reproductive and respiratory syndrome virus infected in CRL11171 cells assessed as inhibition of viral replication by RT-PCR analysis. It counts as functional, cell-based.
A further test relates to Vibrio parahaemolyticus. Briefly: Antibacterial activity against Vibrio parahaemolyticus after 18 hrs by MTT assay. Particulars: in the assay text read “by broth dilution assay” for “by MTT assay”. It counts as functional. In outline:
(§1)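 Conventional broth dilution assay against a panel of nine bacterial strains including E. coli and S. albus; V. parahemolyticus also used as pathogenic test organism.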

The test system of a further test is Staphylococcus. Briefly: Antibacterial activity against Staphylococcus albus after 18 hrs by MTT assay. It counts as functional. Particulars: in the assay text read “by broth dilution assay” for “by MTT assay”. The procedure, abridged: as §1
The next test deals with Escherichia coli. In words: Antibacterial activity against Escherichia coli after 18 hrs by MTT assay. It counts as functional. Particulars: in the assay text read “by broth dilution assay” for “by MTT assay”. In outline: as §1

As usually defined, the IC50 is the concentration needed to halve the response being measured. As to `COc1cc(O)c2c(c1)[C@H](O)[C@H]1C[C@](C)(O)[C@H](OC(C)=O)C[C@@H]1C2=O`, the IC50 (in the test with HCT-116; in test [1]; in [2]; with HepG2; in the test with PC-3) was more than 100 µM each time.

For `COc1cc(O)c2c(c1)[C@H](O)[C@@H]1C[C@](C)(O)[C@H](O)C[C@H]1C2=O` (relative stereo), the 50% inhibitory concentration (IC50) (in the test on HCT-116; in [1]; in test [2]; in the test on HepG2; in the test on PC-3) was more than 100 µM each time.

Consider `COc1cc(O)c2c(c1)[C@H](O)[C@@H]1C(=C[C@@H](O)[C@@](C)(O)[C@@H]1O)C2=O` (relative stereo), for which the IC50 (in the test on HCT-116; in [1]; in [2]; with HepG2; in the test on PC-3) was more than 100 µM in each case.

With `COc1cc(O)c2c(c1)[C@@H](O)[C@H]1C[C@](C)(O)[C@H](O)C[C@@H]1C2=O` (relative stereo) [TETRAHYDROALTERSOLANOL C], the IC50 in the test with HCT-116 is more than 100 µM; in test [3], 65 µM; in test [1] it was more than 100 µM; in test [2], more than 100 µM; in the test on HepG2, more than 100 µM; with PC-3, more than 100 µM.

On to `COc1cc(O)c2c(c1)[C@H](O)[C@H]1C[C@](C)(O)[C@@H](O)C[C@@H]1C2=O` (relative stereo) [TETRAHYDROALTERSOLANOL E], for which the IC50 (with HCT-116; in [1]; in [2]; with HepG2; in the test on PC-3) was more than 100 µM in each case.

One may read the MIC as the lowest concentration that inhibits growth of the organism. In the case of `COc1cc(O)c2c(c1)C(=O)c1cc(C)c(O)c(-c3c(OC)cc4c(c3O)C(=O)C3=C(C4=O)[C@@H](O)[C@](C)(O)[C@H](O)[C@H]3O)c1C2=O` [ALTERPORRIOL C], the minimum inhibitory concentration (MIC) with Vibrio parahaemolyticus is 2.5 µM (≈ 1.55 µg/mL); with Staphylococcus, more than 20 µM; with Escherichia coli, 2.5 µM (≈ 1.55 µg/mL). Also, the half-inhibitory concentration (IC50) with HCT-116 turned out to be 24 µM; in test [3] it was 39 µM; in [1], 98 µM; in test [2] it was 51 µM; in the test with HepG2, 53 µM; with PC-3, 27 µM.

Turning to `COc1cc(O)c2c(c1)C(=O)c1cc(C)c(O)c(-c3c(OC)cc4c(c3O)C(=O)C3=C(C4=O)[C@@H](O)[C@](C)(O)[C@H](O)C3)c1C2=O` [ALTERPORRIOL P], the 50% inhibitory concentration (IC50) in the test on HCT-116 turned out to be 8.6 µM; in test [1] it was 23 µM; in test [2], 21 µM; in the test with HepG2 it was 20 µM; in the test on PC-3 it was 6.4 µM.

For `COc1cc(O)c2c(c1)C(=O)c1cc(C)c(O)c(-c3c(OC)cc4c(c3O)C(=O)c3cc(O)c(C)cc3C4=O)c1C2=O` [ALTERPORRIOL Q], the concentration for half-maximal inhibition (IC50) in test [3] came out at 22 µM.

Take `COc1cc(O)c2c(c1)C(=O)C1=C(C[C@@H](O)[C@@](C)(O)C1)C2=O` [ALTERSOLANOL B]: the IC50 (in the test with HCT-116; in [1]; in test [2]; in the test with HepG2; in the test with PC-3) was more than 100 µM in each case.

On to `COc1cc(O)c2c(c1)C(=O)C1=C(C[C@@H](O)[C@@](C)(O)[C@@H]1O)C2=O` [ALTERSOLANOL C], for which the MIC stood at 1.25 µM (≈ 0.4 µg/mL) in the test with Vibrio parahaemolyticus, 12 µM (≈ 3.84 µg/mL) against Staphylococcus and 0.62 µM (≈ 0.199 µg/mL) in the test on Escherichia coli. Further, the half-inhibitory concentration (IC50) turned out to be 2.2 µM in the test with HCT-116; 3.2 µM in test [1]; 8.2 µM in test [2]; 8.9 µM in the test with HepG2; 7.6 µM with PC-3.

Turning to `COc1cc(O)c2c(c1)[C@H](O)[C@@H]1[C@H](C[C@@H](O)[C@@](C)(O)[C@@H]1O)C2=O` [ALTERSOLANOL L], the IC50 (in the test with HCT-116; in [1]; in test [2]; in the test on HepG2; in the test on PC-3) was more than 100 µM in each case.

`COc1cc(O)c2c(c1)[C@H](O)[C@@H]1[C@@H](C2=O)[C@H](O)[C@@H](O)[C@@](C)(O)[C@@H]1O` [AMPELANOL]: the IC50 (in the test on HCT-116; in test [1]; in test [2]; with HepG2; with PC-3) was more than 100 µM throughout.

On to `O=C(O)c1cn(C2CC2)c2cc(N3CCNCC3)c(F)cc2c1=O` [CIPROFLOXACIN], for which the MIC against Vibrio parahaemolyticus turned out to be 0.16 µM (≈ 0.053 µg/mL); in the test with Staphylococcus, 0.31 µM (≈ 0.103 µg/mL); in the test on Escherichia coli it was 0.62 µM (≈ 0.205 µg/mL).

`COc1cccc2c1C(=O)c1c(O)c3c(c(O)c1C2=O)C[C@@](O)(C(=O)CO)C[C@@H]3O[C@H]1C[C@H](N)[C@@H](O)[C@H](C)O1` [EPIRUBICIN]: the IC50 stood at 0.82 µM with HCT-116; 1.65 µM in test [1]; 0.96 µM in [2]; 1.65 µM with HepG2; 0.46 µM in the test on PC-3.

Turning to `COc1cc(O)c2c(c1)C(=O)c1cc(C)c(O)cc1C2=O` [MACROSPORIN], the minimal inhibitory concentration (MIC) against Vibrio parahaemolyticus worked out at 5 µM (≈ 1.42 µg/mL); in the test on Staphylococcus, 15 µM (≈ 4.26 µg/mL); against Escherichia coli it was 2.3 µM (≈ 0.654 µg/mL).

Consider `COc1cc(O)c2c(c1)[C@H](O)[C@H]1C[C@](C)(O)[C@H](O)C[C@@H]1C2=O` [TETRAHYDROALTERSOLANOL B], for which the IC50 (with HCT-116; in test [1]; in [2]; with HepG2; in the test with PC-3) was more than 100 µM each time.
